Assay outcomes as filed in PubChem BioAssay.
Rows were chosen to be rich in hits. Some 3.1% of all compounds tested hit in one or more screens of this group.
OX1R antag-1 = antagonists of human orexin 1 receptor; O43613; 330,000 tested, 0.43% active; inhibition, % at 5 µM; CHO/OX1R cells, Fluo-8 calcium fluorescence, orexin A;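 active = inhibition above its plate's threshold, mean inhibition of all tested compounds on the plate plus 3 SD, cut at about 37% in these data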;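 also: 0% = orexin A challenge wells and 100% = SB-334867-A antagonist wells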
CHO parental Ca = counter-screen for OX1R antagonists: effect in parental CHO cells | parental CHO-K1, ATP-induced calcium, Fluo-8 fluorescence | inhibition, % at 5.6 µM | 330,000 tested, 0.63% active;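 active = inhibition above that plate's mean sample inhibition plus 3 SD, cut at about 26% in these data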;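 also: 0% = ATP-challenged DMSO wells and 100% = DMSO wells without ATP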
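Material – parental CHO cells · Reagent – ATP stimulus · Compound – single nominal dose of 5.6 µM per compound · Detection – Fluo-8 fluorescence · Read-out basis – percent inhibition of calcium signal · Controls – ATP-challenged DMSO wells low, unchallenged DMSO wells high · Repeats – no replicates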
GPR7 antag = antagonists of human GPR7 (neuropeptides B/W receptor 1) | P48145 | inhibition, % at 4.4 µM | GPR7-expressing cells, fluorescence antagonist assay | 290,000 tested, 1.1% active; in the data active = inhibition above about 16%, passing the limit was not always enough;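 also: cells stimulated with the agonist NPW; 0% = agonist with vehicle and 100% = vehicle without agonist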
Target sequence (P48145 whole entry, looked up): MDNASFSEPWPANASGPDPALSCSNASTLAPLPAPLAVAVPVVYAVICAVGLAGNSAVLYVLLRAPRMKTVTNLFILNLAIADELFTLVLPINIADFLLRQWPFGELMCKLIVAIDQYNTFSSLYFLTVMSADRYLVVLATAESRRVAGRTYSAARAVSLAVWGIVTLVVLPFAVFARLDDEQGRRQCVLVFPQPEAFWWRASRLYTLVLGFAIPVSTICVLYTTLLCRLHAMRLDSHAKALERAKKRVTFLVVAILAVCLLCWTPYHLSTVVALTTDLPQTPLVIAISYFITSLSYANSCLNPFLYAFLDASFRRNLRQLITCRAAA
OX1R antag-2 = blocks the human orexin 1 receptor; inhibition, % at 6.6 µM; AID 485270; 330,000 tested, 1.8% active; O43613; OX1R-expressing cells, FRET antagonist read-out; in the data active = inhibition mostly above about 38%, no sharp cut-off; inactive = mostly below about 40%;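 also: 0% = agonist challenge alone and 100% = reference antagonist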
GalR3 antag = blocks the human galanin receptor 3; 360,000 tested, 0.44% active; HEK293 GalR3-CNG cAMP membrane potential fluorescence; galR3 body fused to GalR1 C-terminus; inhibition, % at 3 µM; AID 651719;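 active = inhibition above the screen-wide average plus 3 SD, cut at about 13% in these data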;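 also: forskolin and galanin both at EC90 stimulate the cells; cAMP rise reported by CNG channel membrane potential dye signal; 0% = forskolin plus galanin with DMSO and 100% = forskolin alone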
Target sequence (O60755 1-299 limits assumed): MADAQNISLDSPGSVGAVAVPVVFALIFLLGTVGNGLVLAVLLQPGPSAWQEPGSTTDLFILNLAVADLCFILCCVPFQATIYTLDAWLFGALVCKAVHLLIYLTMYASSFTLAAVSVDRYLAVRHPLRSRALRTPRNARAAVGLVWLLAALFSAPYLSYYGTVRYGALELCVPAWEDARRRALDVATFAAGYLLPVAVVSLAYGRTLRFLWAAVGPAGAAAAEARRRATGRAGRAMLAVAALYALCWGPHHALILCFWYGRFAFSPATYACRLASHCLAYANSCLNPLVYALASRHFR
GPR7 antag conf = human GPR7 antagonism, confirmation assay; shares compounds with GPR7 antag; GPR7-expressing cells, calcium fluorescence antagonist mode; inhibition, % at 4.4 µM; 2,400 tested, 52% active; AID 1952; in the data active = inhibition above about 24%;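 also: stimulated with the GPR7 agonist NPW; 0% = agonist plus vehicle and 100% = vehicle alone without agonist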
MCHR1 antag = MCHR1 (human) antagonism in GPR7 counter-screen; 2,400 tested, 62% active; AID 2148; inhibition, % at 4.4 µM; shares compounds with GPR7 antag; MCHR1-expressing cells, fluorescence antagonist assay; in the data active = inhibition above about 22%;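 also: 0% = vehicle with agonist and 100% = vehicle without agonist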
Starred values were filed as active, the others as inactive; / = no result shown.

SMILES	OX1R antag-1	CHO parental Ca	GPR7 antag	OX1R antag-2	GalR3 antag	GPR7 antag conf	MCHR1 antag
Clc1cccc(-c2cccc3nccn23)c1Cl	/	/	/	/	-4.7	/	/
COc1ccccc1NS(=O)(=O)c1cc(NC(=O)c2ccc3c(c2)OCCO3)ccc1C	-9.0	-14.4	27.2*	14.2	-3.6	1.6	63.3*
O=C(COc1ccccc1)NCC(=O)Nc1ccncc1	-4.2	2.1	/	14.2	1.8	/	/
Nc1[nH]c(C(=O)c2ccc(Cl)cc2)c(-c2ccc(Br)cc2)c1C(=O)NCc1ccc(Cl)cc1Cl	/	/	/	/	-2.3	/	/
CCCNC(=O)Cn1c(=O)/c(=C/c2ccc(-c3cccc([N+](=O)[O-])c3)o2)s/c1=C\C(=O)C(C)(C)C	/	/	/	/	-3.8	/	/
O=C(NCCS(=O)(=O)N1CCN(c2ccccc2F)CC1)c1ccc2c(c1)OCO2	-6.7	-27.9	/	7.3	-3.0	/	/
CCOC(=O)C1(P(=O)(c2ccc(Cl)cc2)c2ccc(Cl)cc2)CCC1	-20.7	-19.6	25.0*	16.2	-6.4	8.6	4.0
Cc1ccc(NCC(=O)N/N=C\c2ccc([N+](=O)[O-])o2)cc1	-1.8	8.8	4.8	23.9	-9.8	/	/
S=C(Nc1ccc(Cl)c(Cl)c1)NC1CCN(Cc2ccccc2)CC1	95.6*	92.9*	32.9*	0.5	-7.1	70.1*	94.4*
Cn1c(=O)c2cc(NC(=O)Nc3cccnc3)ccc2n1-c1ccc(C(C)(C)C)cc1	/	/	/	/	-5.7	/	/
O=c1ccc2cc(S(=O)(=O)Nc3ccc(Br)cc3)ccc2o1	/	/	24.1*	/	-8.6	14.1	21.5*
CNCC(O)Cn1c(C(F)(F)F)nc2ccccc21 (configuration not stated)	-20.0	-18.4	30.9*	20.3	-5.3	-6.3	19.5
CC1CCN(CCCNC(=O)CN2C(=O)CSc3ccc(S(=O)(=O)N4CCC(C)CC4)cc32)CC1	-24.4	-23.9	25.9*	11.6	-8.7	-4.8	-9.0
COCCNC(=S)Nc1ccc(S(=O)(=O)Nc2ncccn2)cc1	1.8	3.6	25.2*	4.8	4.3	-7.7	-5.9
CCSc1nsc(NC(=O)Nc2cccc(OC)c2)n1	28.7	43.5*	28.3*	51.7*	-4.1	36.9*	61.5*
CCC(C)(C(=O)NC1CCCCC1)N(Cc1ccco1)C(=O)c1ccc2c(c1)OCO2 (configuration not stated)	-33.4	-16.4	34.4*	12.2	-7.0	34.4*	11.7
Cc1ccccc1N(CC(=O)NCCSc1ccccn1)S(=O)(=O)c1ccccc1	-20.9	-30.6	-4.9	40.1	-1.2	/	/
O=C(Nc1ccc2ccccc2c1)c1ccccc1O	8.6	8.6	30.4*	54.8*	-8.3	39.2*	52.5*
Cc1cccn2c(=O)c3cc(C#N)c(=NC(=O)c4ccncc4)n(CCCOC(C)C)c3nc12	-15.6	-10.1	-11.5	47.1	-0.8	/	/
COc1ccc(NC(=O)CCc2nnc3ccc(N4CCN(c5cccc(OC)c5)CC4)nn23)cc1	-14.0	-22.9	24.6*	8.9	-6.1	0.7	33.4*
C#CCOCCOCCOCCNc1nc(N2CCN(C(=O)[C@H](Cc3ccc(O)cc3)n3cc([C@@H](N)CC(C)C)nn3)CC2)nc(N2CCN(C(=O)[C@H](Cc3ccc(O)cc3)n3cc([C@@H](N)CC(C)C)nn3)CC2)n1	-7.6	3.7	31.2*	18.2	/	-6.8	5.2
CCOc1cc(/C=N/Nc2nnc(C)n2N)ccc1OC(C)=O	/	/	-3.9	/	-10.8	/	/
N/C(=N\OC(=O)COc1ccc(Cl)cc1Br)c1cccnc1	-27.2	-27.1	23.8*	12.5	-3.2	5.7	18.4
COC(=O)c1ccc(-n2nnnc2SCc2ccccc2OC)cc1	-20.5	-7.9	38.3*	24.2	-3.6	36.7*	60.9*
COc1ccc(/C=N/Nc2ccc([N+](=O)[O-])cc2)cc1O	4.4	6.6	30.4*	1.1	-4.9	37.0*	41.2*
SMILES	OX1R antag-1	CHO parental Ca	GPR7 antag	OX1R antag-2	GalR3 antag	GPR7 antag conf	MCHR1 antag
O=C(c1ccc2ccccc2c1)N1CCN(c2ccc([N+](=O)[O-])c(N3CCOCC3)c2)CC1	-41.0	-14.1	-1.8	43.4	-3.6	/	/
COCCNC(=O)Cn1cc(C(=S)N2CCCCC2)c2ccccc21	-21.4	-12.8	24.5*	15.3	5.9	-5.9	3.0
Cc1ccccc1CC1(CO)CCCN(C(=O)c2ccccc2Cl)C1 (configuration not stated)	6.1	-3.3	33.6*	14.2	-2.7	32.1*	17.7
CCCSc1nnc(CSc2nc3ccccc3s2)n1-c1ccccc1	-13.4	-10.9	31.8*	37.5	-6.1	9.9	49.9*
CCOC(=O)C1CCN(C(=O)c2[nH]c(C(F)(F)F)nc2-c2ccccc2)CC1	/	/	/	/	-3.8	/	/
Cc1ccc2oc(=O)n(CC(=O)c3ccc(F)cc3)c2c1	-17.1	-3.7	24.6*	-1.3	1.5	-1.2	12.4
CCCc1cc(C(=O)Nc2ccc(F)c(Cl)c2)no1	-0.8	7.3	28.9*	33.0	-11.0	32.7*	30.2*
CC(C)NC(=O)CCc1nc2cccnc2n1-c1ccccc1	2.2	-15.7	55.8*	2.5	-8.0	-4.0	-5.1
C[C@@H]1CN([C@@H](C)CO)C(=O)Cc2cc(NC(=O)Nc3ccc4c(c3)OCO4)ccc2O[C@@H]1CN(C)C(=O)NC1CCCCC1	-5.1	-9.3	/	4.0	-0.5	/	/
CCCN(CCC)C(=O)c1ccc2c(c1)S(=O)(=O)c1ccccc1C2=O	-20.6	-11.2	-11.5	45.9	-2.2	/	/
COc1ccc(C(=O)c2c(C)c3ccccc3n2CC(O)CNC(C)C)cc1 (configuration not stated)	-20.5	-14.4	21.2*	5.0	-10.8	11.8	17.6
CN(Cc1cccc(Cl)c1)C(=O)C1CCC(=O)N(C2CC2)C1 (configuration not stated)	-20.5	-5.8	22.5*	-1.0	-4.7	-8.6	11.9
COc1cc(NC(=O)[C@H]2CCCN2S(=O)(=O)c2cccc3cccnc23)cc(OC)c1OC	-15.3	-18.6	/	40.8	-5.8	/	/
Cc1ccc2nc3ccc(N4CCCCCCC4)nn3c(=O)c2c1	-25.6	-9.7	4.5	56.2	-5.4	/	/
COC[C@@H]1CCCN1c1ccc2c(c1)O[C@H](COCc1ccccc1)CN([C@@H](C)c1ccccc1)S2(=O)=O	/	/	/	/	-8.0	/	/
CCC(C)(C)NC(=O)CN(Cc1ccc(F)cc1)C(=O)CCC(=O)Nc1ccccn1	-35.2	-1.9	2.2	32.9	-8.2	/	/
CC(C)(C)c1ccc(CSc2nnc(-c3ccccn3)n2Cc2ccco2)cc1	-2.7	13.6	-6.6	23.7	-3.8	/	/
